ChEMBL document CHEMBL1152982, “Synthetic analogue of rocaglaol displays a potent and selective cytotoxicity in cancer cells: involvement of apoptosis inducing factor and caspase-12” (J Med Chem, 2009)
Calls of active or inactive are those of the source. The rule behind the calls is not given here. Residues, ends and D or L forms follow the SMILES beside them. *: point of attachment. Cbz = O=C(OCc1ccccc1)*; CH2F = FC*

Assays:
HeLa = assay: Binding affinity to eIF4A in human HeLa cell extract by agarose pulldown assay; assay type: cell-free
HL-60 [1] = assay: Cytotoxicity against human HL60 cells after 72 hrs by MTS assay; assay type: functional, cell-based; conditions: HL-60, 72 h
Procedure, shortened: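 HL60 cells exposed to compound for 72 h; proliferation/viability read by MTS assay. IC50 taken from dose-response curves run in duplicate.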

[2] = Drug localization in mitochondria of human HeLa cells at 50 uM after 2 hrs by Mito-Tracker Red dye; assay type: ADME
Procedure, shortened: (§1)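 Live HeLa cells incubated with 50 μM fluorescent probe for 2 h, then 15 min with 1 μM organelle dye: Mito-Tracker Red (mitochondria), ER-tracker red (endoplasmic reticulum), or BODIPY 558/568 brefeldin A (ER plus Golgi). Localization judged by overlap of probe and dye signals in merged confocal images.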

[3] = Drug localization in endoplasmic reticulum of human HeLa cells at 50 uM after 2 hrs by ER tracker; assay type: ADME, cell-based; procedure, shortened: as §1
KB = assay: Cytotoxicity against human KB cells after 72 hrs by MTS assay; assay type: functional, cell-based
Procedure, shortened: (§2)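 Human cancer lines treated for 72 h and proliferation/viability read by MTS assay; dose-response curves in duplicate with IC50 taken from the curves; MCF7R is the P-gp (MDR1)-expressing resistant line.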

MCF7 [4] = assay: Cytotoxicity against human MCF7 cells after 72 hrs by MTS assay; assay type: functional, cell-based; procedure, shortened: as §2
MCF7 [5] = assay: Cytotoxicity against human MCF7 cells expressing P-glycoprotein after 72 hrs by MTS assay; assay type: functional, cell-based; procedure, shortened: as §2
HCT-116 = assay: Cytotoxicity against human HCT116 cells after 72 hrs by MTS assay; assay type: functional, cell-based; conditions: HCT-116, 72 h; procedure, shortened: as §2
HCT-15 = assay: Cytotoxicity against human HCT15 cells after 72 hrs by MTS assay; assay type: functional, cell-based; procedure, shortened: as §2
HepG2 [6] = assay: Cytotoxicity against human HepG2 cells after 72 hrs by MTS assay; assay type: functional, cell-based; procedure, shortened: as §2
HL-60 [7] = assay: Cell cycle arrest in human HL60 cells assessed as increase in G0/G1 peak at 200 nM after 48 hrs by FACS analysis; assay type: functional, cell-based
Procedure, shortened: (§3)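 HL60 cells treated for 48 h; vehicle control 1% DMSO, doxorubicin as positive control. Propidium iodide staining, DNA content by flow cytometry giving cell-cycle distribution (G2/M, G0-G1 peaks); n = 4, each sample in duplicate.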

[8] = Drug localization in endoplasmic reticulum of human HeLa cells after 2 hrs by ER tracker; assay type: ADME, cell-based; procedure, shortened: as §1
[9] = Drug localization in golgi apparatus of human HeLa cells after 2 hrs by Brefeldin tracker; assay type: ADME, cell-based; procedure, shortened: as §1
[10] = Drug localization in mitochondria of human HeLa cells after 2 hrs by Mito-Tracker Red dye
[11] = target: ATP-dependent translocase ABCB1 (Homo sapiens, UniProt P08183); assay: Inhibition of P-glycoprotein expressing human MCF7 cells assessed as change in rhodamine 123 efflux at 0.1 to 1 uM; assay type: cell-based
Chain of ATP-dependent translocase ABCB1 (P08183 whole entry): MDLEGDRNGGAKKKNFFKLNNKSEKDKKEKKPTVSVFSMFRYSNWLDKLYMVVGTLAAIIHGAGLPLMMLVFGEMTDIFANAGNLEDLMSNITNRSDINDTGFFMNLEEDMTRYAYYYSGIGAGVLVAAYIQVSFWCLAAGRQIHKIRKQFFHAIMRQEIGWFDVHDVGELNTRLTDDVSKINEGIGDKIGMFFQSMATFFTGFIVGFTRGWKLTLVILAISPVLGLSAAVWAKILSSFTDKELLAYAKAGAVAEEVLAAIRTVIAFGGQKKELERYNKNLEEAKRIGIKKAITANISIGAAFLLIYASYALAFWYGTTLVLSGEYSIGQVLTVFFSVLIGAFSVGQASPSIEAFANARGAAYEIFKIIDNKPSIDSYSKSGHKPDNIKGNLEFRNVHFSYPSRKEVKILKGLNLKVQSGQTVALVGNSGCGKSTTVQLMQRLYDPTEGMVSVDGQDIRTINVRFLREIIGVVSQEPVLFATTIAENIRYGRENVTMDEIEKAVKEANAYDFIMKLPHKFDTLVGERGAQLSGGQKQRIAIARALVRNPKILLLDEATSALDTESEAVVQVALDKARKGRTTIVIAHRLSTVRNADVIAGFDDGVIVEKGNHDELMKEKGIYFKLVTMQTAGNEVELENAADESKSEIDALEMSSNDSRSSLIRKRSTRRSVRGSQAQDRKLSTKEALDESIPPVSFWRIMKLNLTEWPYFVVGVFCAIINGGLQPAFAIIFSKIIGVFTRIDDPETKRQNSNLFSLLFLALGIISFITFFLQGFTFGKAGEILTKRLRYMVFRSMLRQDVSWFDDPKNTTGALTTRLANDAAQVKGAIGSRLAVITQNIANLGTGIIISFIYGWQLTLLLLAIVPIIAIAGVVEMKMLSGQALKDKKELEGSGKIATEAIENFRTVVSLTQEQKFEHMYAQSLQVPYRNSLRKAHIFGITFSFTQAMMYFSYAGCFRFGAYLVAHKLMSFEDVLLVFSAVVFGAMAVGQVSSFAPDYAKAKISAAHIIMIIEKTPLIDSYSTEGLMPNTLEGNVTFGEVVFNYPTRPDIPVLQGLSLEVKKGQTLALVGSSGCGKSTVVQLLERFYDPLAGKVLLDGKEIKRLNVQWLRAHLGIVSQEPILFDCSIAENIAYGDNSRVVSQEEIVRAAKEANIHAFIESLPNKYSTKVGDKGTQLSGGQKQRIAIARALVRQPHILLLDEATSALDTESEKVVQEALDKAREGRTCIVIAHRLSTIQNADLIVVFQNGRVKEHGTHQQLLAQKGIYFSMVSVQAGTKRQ

HepG2 [12] = assay: Enhancement of doxorubicin-induced cytotoxicity against human HepG2 cells after 72 hrs by MTS assay; assay type: functional, cell-based
Procedure, shortened: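 HepG2 cells given the test agent alone or together with 150 nM doxorubicin for 72 h; proliferation by MTS assay; duplicate experiments, n = 3.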

H9c2 [13] = assay: Induction of apoptosis in rat H9c2 cells at 0.5 to 50 nM after 24 hrs by FACS analysis; assay type: cell-based; conditions: h9c2, 24 h, 0.05 µM
Procedure, shortened: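 Rat H9c2 cardiomyoblasts treated 24 h (0.5-50 nM) or 24, 48 and 72 h (20 nM) versus vehicle; annexin V plus propidium iodide labeling and FACS for apoptosis; viability in parallel by MTS; doxorubicin 1 μM as positive control.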

HL-60 [14] = assay: Cell cycle arrest in human HL60 cells assessed as accumulation of cells in G2/M phase at 200 nM after 48 hrs by FACS analysis; assay type: functional, cell-based; procedure, shortened: as §3
HL-60 [15] = assay: Cell cycle arrest in human HL60 cells assessed as accumulation of cells in G2/M phase at 20 nM after 48 hrs by FACS analysis; assay type: functional, cell-based; procedure, shortened: as §3
HL-60 [16] = assay: Cell cycle arrest in human HL60 cells assessed as increase in G0/G1 peak at 20 nM after 48 hrs by FACS analysis; assay type: functional, cell-based; procedure, shortened: as §3
HL-60 [17] = assay: Induction of apoptosis in human HL60 cells assessed as caspase 3/7-mediated DEVD-AMC substrate cleavage at 1 to 1000 nM after 48 hrs by spectroscopy; assay type: functional, cell-based
Procedure, shortened: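 HL60 cells treated 48 h, doxorubicin as positive control; whole-cell extracts incubated with DEVD-AMC, fluorescence release followed over time; rate from slope of linear phase, expressed as fold-activation over DMSO-treated control.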

HL-60 [18] = assay: Antiproliferative activity against human HL60 cells at 50 nM in presence of caspase inhibitor Z-VAD-FMK; assay type: functional, cell-based
Procedure, shortened: (§4)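 HL60 cells exposed for 72 h, with or without co-treatment with Z-VAD-FMK (50 μM), necrostatin-1 (50 μM) or 3-methyladenine (2 mM). Antiproliferative effect was compared against vehicle.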

HL-60 [19] = assay: Antiproliferative activity against human HL60 cells at 50 nM in presence of […] inhibitor necrostatin 1; assay type: functional, cell-based; procedure, shortened: as §4
HL-60 [20] = assay: Antiproliferative activity against human HL60 cells at 50 nM in presence of […] inhibitor 3-methyladenine; assay type: functional, cell-based; procedure, shortened: as §4
HL-60 [21] = assay: Inhibition of proteasome activity in human HL60 cells at 20 to 200 nM; assay type: subcellular
Procedure, shortened: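 Lysates of HL60 cells incubated with compound; in vitro chymotrypsin-like and trypsin-like proteasome activities measured with fluorogenic AMC substrates (LLVY-AMC, RLR-AMC).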

H9c2 [22] = assay: Induction of apoptosis in rat H9c2 cells at 1 uM after 24 hrs by FACS analysis; assay type: cell-based; conditions: h9c2, 24 h
Procedure, shortened: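 Rat H9c2 cardiomyoblasts treated 24 h with compound or vehicle. Cells labeled with annexin V and propidium iodide and analyzed by FACS for apoptosis.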

HL-60 [23] = assay: Induction of apoptosis in human HL60 cells assessed as increase in caspase 3/7-mediated at 1 uM after 48 hrs measured by spectroscopy; assay type: functional
Procedure, shortened: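 HL60 cells treated 48 h. Whole-cell extracts tested for cleavage of the caspase-3 substrate DEVD-AMC, with fluorescence release read spectroscopically. Rates taken from the slope of the linear time course and expressed as fold-activation over the DMSO-treated control.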

HL-60 [24] = assay: Cytotoxicity against human HL60 cells; assay type: functional, cell-based
HL-60 [25] = assay: Inhibition of chymotrypsin-like activity of proteasome in human HL60 cells at 100 nM
Procedure, shortened: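 Lysates of HL60 cells treated with compound; chymotrypsin-like proteasome activity of the lysate measured in vitro.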

[26] = Inhibition of cap-dependent […] of firefly luciferase in mouse Krebs2 cell extract; assay type: functional, cell-free
[27] = Homo sapiens, MCF7, 72 h, read-out: IC50
[28] = Homo sapiens, HCT-15, 72 h, read-out: IC50
[29] = Homo sapiens, HepG2, 72 h, read-out: IC50

COc1cc(OC)c2c(c1)O[C@@]1(c3ccc(Br)cc3)[C@H](c3ccccc3)[C@@H](C(=O)NCCOCCOCCOCCOCCOCCOCN)[C@@H](O)[C@@]21O
Activity (HeLa): inactive

COc1ccc2c(c1)O[C@@]1(c3ccc(Br)cc3)[C@H](c3ccccc3)[C@@H](C(=O)NCCOCCOCCNC(=O)Cc3cc(=O)oc4cc(N(C)C)ccc34)[C@@H](O)[C@@]21O
IC50 (HL-60 [1]): 130 nM
Activity [2]: Not Active
Activity [3]: Active

CC[C@]1(O)C[C@@H]2CN(CCc3c([nH]c4ccccc34)[C@@](C(=O)OC)(c3cc4c(cc3OC)N(C)[C@H]3[C@@](O)(C(=O)OC)[C@H](OC(C)=O)[C@]5(CC)C=CCN6CC[C@]43[C@@H]65)C2)C1 [VINBLASTINE]
IC50 (KB): 0.8 nM
IC50 (MCF7 [4]; [27]): 4.6 nM
IC50 (MCF7 [5]; mcf7): Not Active
IC50 (HCT-116): 1.3 nM
IC50 (HCT-15; [28]): 10 nM
IC50 (HL-60 [1]): 1 nM
IC50 (HepG2 [6]; hepg2): Not Active

CC[C@@]1(O)C(=O)OCc2c1cc1n(c2=O)Cc2cc3ccccc3nc2-1 [CAMPTOTHECIN]
IC50 (KB): 38 nM
IC50 (MCF7 [4]; [27]): 10 nM
IC50 (MCF7 [5]; [27]): 3 nM
IC50 (HCT-116): 2 nM
IC50 (HCT-15; [28]): 3 nM
IC50 (HL-60 [1]): 6 nM
IC50 (HepG2 [6]; [29]): 455 nM

CC(=O)NCCOCCOCCNC(=O)Cc1cc(=O)oc2cc(N(C)C)ccc12
Activity (HL-60 [7]): inactive
Activity [8]: Not Active
Activity [9]: Not Active
Activity [10]: Not Active

CC(=O)O[C@@]12CO[C@@H]1C[C@H](O)[C@@]1(C)C(=O)[C@H](O)C3=C(C)[C@@H](OC(=O)[C@H](O)[C@@H](NC(=O)OC(C)(C)C)c4ccccc4)C[C@@](O)([C@@H](OC(=O)c4ccccc4)[C@H]21)C3(C)C.O.O.O [DOCETAXEL]
IC50 (KB): 0.2 nM
IC50 (MCF7 [4]; mcf7): Not Active
IC50 (MCF7 [5]; mcf7): Not Active
IC50 (HCT-116): 0.5 nM
IC50 (HCT-15; [28]): 13 nM
IC50 (HL-60 [1]): 0.5 nM
IC50 (HepG2 [6]; hepg2): Not Active

COc1ccc([C@@]23Oc4cc(OC)cc(OC)c4[C@]2(O)[C@H](O)C[C@H]3c2ccccc2)cc1 (racemic) [ROCAGLAOL]
IC50 (KB): 2 nM
IC50 (MCF7 [4]; [27]): 4 nM
IC50 (MCF7 [5]; [27]): 4 nM
IC50 (HCT-116): 6 nM
IC50 (HCT-15; [28]): 6 nM
IC50 (HL-60 [1]): 3 nM
Activity [11]: Not Active
Activity (HepG2 [12]): Active
Activity (H9c2 [13]): Not Active
IC50 (HepG2 [6]; [29]): 70 nM
Activity (HL-60 [14]): Active
Activity (HL-60 [15]): Active
Activity (HL-60 [7]): Active
Activity (HL-60 [16]): Active
Activity (HL-60 [17]): inactive
Activity (HL-60 [18]): inactive
Activity (HL-60 [19]): inactive
Activity (HL-60 [20]): inactive
Activity (HL-60 [21]): inactive

COc1cccc2c1C(=O)c1c(O)c3c(c(O)c1C2=O)C[C@@](O)(C(=O)CO)C[C@@H]3O[C@H]1C[C@H](N)[C@H](O)[C@H](C)O1 [DOXORUBICIN]
IC50 (KB): 1 nM
IC50 (MCF7 [4]; [27]): 12 nM
IC50 (MCF7 [5]; [27]): 58 nM
IC50 (HCT-116): 6 nM
IC50 (HCT-15; [28]): 81 nM
IC50 (HL-60 [1]): 13 nM
fold change (FC) (H9c2 [22]): 3
IC50 (HepG2 [6]; [29]): 240 nM
Activity (HL-60 [15]): Active
fold change (FC) (HL-60 [23]): 14

COc1ccc([C@@H]2C[C@@H](O)[C@@]3(O)c4c(OC)cc(OC)cc4O[C@@]23c2ccccc2)cc1
IC50 (KB): > 10000 nM
IC50 (MCF7 [4]; mcf7): Not Active
IC50 (MCF7 [5]; [27]): > 10000 nM
IC50 (HCT-116): > 10000 nM
IC50 (HCT-15; hct-15): Not Active
IC50 (HL-60 [1]): > 10000 nM
Activity [11]: Not Active
IC50 (HepG2 [6]; hepg2): Not Active

COc1cc(OC)c2c(c1)O[C@@]1(c3ccccc3)[C@H](c3ccccc3)C[C@@H](O)[C@@]21O
IC50 (KB): 2500 nM
IC50 (MCF7 [4]; [27]): 10000 nM
IC50 (MCF7 [5]; [27]): 10000 nM
IC50 (HCT-116): 6000 nM
IC50 (HCT-15; [28]): 8000 nM
IC50 (HL-60 [1]): 6000 nM
Activity [11]: Not Active
IC50 (HepG2 [6]; [29]): > 10000 nM

COC(=O)C[C@H](NC(=O)[C@H](C)NC(=O)[C@@H](NC(=O)[C@H](C)NC(=O)OCc1ccccc1)[C@@H](C)O)C(=O)CF (Cbz-ATAD(OMe)-CH2F)
Activity (HL-60 [24]): Active

CC(C)C[C@H](NC(=O)[C@H](Cc1ccccc1)NC(=O)c1cnccn1)B(O)O
Activity (HL-60 [25]): Active

COC(=O)[C@H]1[C@@H](O)[C@@]2(O)c3c(OC)cc(O[C@@H]4O[C@@H]([C@H](O)CO)CO[C@H]4OC)cc3O[C@@]2(c2ccc(OC)cc2)[C@@H]1c1ccccc1 [SILVESTROL]
IC50 [26]: 300 nM

COC(=O)[C@H]1[C@@H](OC=O)[C@@]2(O)c3c(OC)cc(OC)cc3O[C@@]2(c2ccc(OC)cc2)[C@@H]1c1ccccc1
IC50 [26]: 3000 nM
